Test results reported in ChEMBL document CHEMBL4330103, “Design, synthesis, and bioactivity evaluation of novel Bcl-2/HDAC dual-target inhibitors for the treatment of multiple myeloma” (Bioorg Med Chem Lett, 2019).
Calls of active or inactive are those of the source. The rule behind the calls is not given here.

Each compound was assayed against T1, Protein deacetylase HDAC6 (Homo sapiens, UniProt Q9UBN7) (assay: Inhibition of full length recombinant human N-terminal GST-tagged HDAC6 expressed in baculovirus infected sf9 cells preincubated for 5 mins followed by biotinylated H3K9-Ac substrate addition and measured after 60 mins by HTRF assay). Details: not given.
T1 sequence (Q9UBN7 whole entry): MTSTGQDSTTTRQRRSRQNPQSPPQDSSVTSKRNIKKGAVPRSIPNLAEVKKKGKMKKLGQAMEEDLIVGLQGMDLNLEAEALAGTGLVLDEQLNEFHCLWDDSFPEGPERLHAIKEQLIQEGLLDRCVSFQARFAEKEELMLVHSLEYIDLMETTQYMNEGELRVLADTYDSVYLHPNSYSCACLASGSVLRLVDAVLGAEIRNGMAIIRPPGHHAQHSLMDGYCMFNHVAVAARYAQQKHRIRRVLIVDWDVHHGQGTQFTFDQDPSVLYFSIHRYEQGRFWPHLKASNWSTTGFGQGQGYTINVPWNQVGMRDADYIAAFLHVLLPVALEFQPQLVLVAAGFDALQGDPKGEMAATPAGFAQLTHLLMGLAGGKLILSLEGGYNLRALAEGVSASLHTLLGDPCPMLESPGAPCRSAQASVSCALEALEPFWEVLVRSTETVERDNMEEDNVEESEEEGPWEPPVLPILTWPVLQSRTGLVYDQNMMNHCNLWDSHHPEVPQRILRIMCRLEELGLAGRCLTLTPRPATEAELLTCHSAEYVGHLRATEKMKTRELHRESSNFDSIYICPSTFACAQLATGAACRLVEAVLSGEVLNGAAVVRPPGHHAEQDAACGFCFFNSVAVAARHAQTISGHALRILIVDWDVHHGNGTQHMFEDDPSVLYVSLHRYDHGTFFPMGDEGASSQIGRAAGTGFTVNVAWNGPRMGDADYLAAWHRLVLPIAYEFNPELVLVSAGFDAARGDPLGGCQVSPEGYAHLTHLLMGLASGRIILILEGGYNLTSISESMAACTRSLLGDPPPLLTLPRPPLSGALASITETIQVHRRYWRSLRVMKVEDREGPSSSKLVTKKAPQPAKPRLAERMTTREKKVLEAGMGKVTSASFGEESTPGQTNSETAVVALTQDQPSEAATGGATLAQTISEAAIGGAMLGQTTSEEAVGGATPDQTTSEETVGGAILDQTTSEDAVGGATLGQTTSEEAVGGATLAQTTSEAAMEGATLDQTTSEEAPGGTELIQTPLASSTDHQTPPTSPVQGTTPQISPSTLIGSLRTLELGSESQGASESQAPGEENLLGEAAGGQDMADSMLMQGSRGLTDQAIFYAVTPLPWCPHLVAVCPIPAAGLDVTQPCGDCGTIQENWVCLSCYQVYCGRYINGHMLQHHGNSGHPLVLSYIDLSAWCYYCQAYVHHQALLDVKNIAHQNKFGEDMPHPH

SMILES | IC50 [nM]
CC1(C)CCC(CN2CCN(c3ccc(C(=O)NS(=O)(=O)c4ccc(NCC(=O)NO)c([N+](=O)[O-])c4)c(Oc4cnc5[nH]ccc5c4)c3)CC2)=C(c2ccc(Cl)cc2)C1 | > 1000
CC1(C)CCC(CN2CCN(c3ccc(C(=O)NS(=O)(=O)c4ccc(NCCCC(=O)NO)c([N+](=O)[O-])c4)c(Oc4cnc5[nH]ccc5c4)c3)CC2)=C(c2ccc(Cl)cc2)C1 | > 1000
CC1(C)CCC(CN2CCN(c3ccc(C(=O)NS(=O)(=O)c4ccc(NCCCCC(=O)NO)c([N+](=O)[O-])c4)c(Oc4cnc5[nH]ccc5c4)c3)CC2)=C(c2ccc(Cl)cc2)C1 | > 1000

The remaining lines, values ahead:

IC50 [nM] | SMILES
19 | CC1(C)CCC(CN2CCN(c3ccc(C(=O)NS(=O)(=O)c4ccc(NCCCCCCCC(=O)NO)c([N+](=O)[O-])c4)c(Oc4cnc5[nH]ccc5c4)c3)CC2)=C(c2ccc(Cl)cc2)C1
> 1000 | CC1(C)CCC(CN2CCN(c3ccc(C(=O)NS(=O)(=O)c4ccc(NCCC(=O)NO)c([N+](=O)[O-])c4)c(Oc4cnc5[nH]ccc5c4)c3)CC2)=C(c2ccc(Cl)cc2)C1
28 | CC1(C)CCC(CN2CCN(c3ccc(C(=O)NS(=O)(=O)c4ccc(NCCCCCC(=O)NO)c([N+](=O)[O-])c4)c(Oc4cnc5[nH]ccc5c4)c3)CC2)=C(c2ccc(Cl)cc2)C1
28 | CC1(C)CCC(CN2CCN(c3ccc(C(=O)NS(=O)(=O)c4ccc(NCCCCCCC(=O)NO)c([N+](=O)[O-])c4)c(Oc4cnc5[nH]ccc5c4)c3)CC2)=C(c2ccc(Cl)cc2)C1

The compounds below were run against Apoptosis regulator Bcl-2 (Homo sapiens, UniProt P10415) (assay: Inhibition of FAM-Bid peptide binding to Bcl2 (unknown origin) by fluorescence polarization assay). Details: not given.
Apoptosis regulator Bcl-2, sequence (P10415 whole entry): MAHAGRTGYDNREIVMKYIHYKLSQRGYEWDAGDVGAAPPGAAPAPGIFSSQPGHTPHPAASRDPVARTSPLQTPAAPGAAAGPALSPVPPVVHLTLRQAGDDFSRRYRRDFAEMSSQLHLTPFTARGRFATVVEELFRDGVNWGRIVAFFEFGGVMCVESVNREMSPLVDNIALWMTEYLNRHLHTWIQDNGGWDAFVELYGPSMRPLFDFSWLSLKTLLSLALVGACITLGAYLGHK

IC50 [nM] | SMILES
250 | CC1(C)CCC(CN2CCN(c3ccc(C(=O)NS(=O)(=O)c4ccc(NCCCCCCCC(=O)NO)c([N+](=O)[O-])c4)c(Oc4cnc5[nH]ccc5c4)c3)CC2)=C(c2ccc(Cl)cc2)C1
230 | CC1(C)CCC(CN2CCN(c3ccc(C(=O)NS(=O)(=O)c4ccc(NCCCCCC(=O)NO)c([N+](=O)[O-])c4)c(Oc4cnc5[nH]ccc5c4)c3)CC2)=C(c2ccc(Cl)cc2)C1
240 | CC1(C)CCC(CN2CCN(c3ccc(C(=O)NS(=O)(=O)c4ccc(NCCCCCCC(=O)NO)c([N+](=O)[O-])c4)c(Oc4cnc5[nH]ccc5c4)c3)CC2)=C(c2ccc(Cl)cc2)C1

Each compound was assayed on U-266 (assay: cells). Details: Homo sapiens, U-266, 72 h.
Type: functional, cell-based

SMILES | IC50 [nM]
O=C(CCCCCCNC(=O)c1cnc(N(c2ccccc2)c2ccccc2)nc1)NO [RICOLINOSTAT] | 21200
CC1(C)CCC(CN2CCN(c3ccc(C(=O)NS(=O)(=O)c4ccc(NCC5CCOCC5)c([N+](=O)[O-])c4)c(Oc4cnc5[nH]ccc5c4)c3)CC2)=C(c2ccc(Cl)cc2)C1 [VENETOCLAX] | 94000

The next lines start with the values.

IC50 [nM] | SMILES
8700 | CC1(C)CCC(CN2CCN(c3ccc(C(=O)NS(=O)(=O)c4ccc(NCCCCCCCC(=O)NO)c([N+](=O)[O-])c4)c(Oc4cnc5[nH]ccc5c4)c3)CC2)=C(c2ccc(Cl)cc2)C1
27100 | CC1(C)CCC(CN2CCN(c3ccc(C(=O)NS(=O)(=O)c4ccc(NCCCCCC(=O)NO)c([N+](=O)[O-])c4)c(Oc4cnc5[nH]ccc5c4)c3)CC2)=C(c2ccc(Cl)cc2)C1
9800 | CC1(C)CCC(CN2CCN(c3ccc(C(=O)NS(=O)(=O)c4ccc(NCCCCCCC(=O)NO)c([N+](=O)[O-])c4)c(Oc4cnc5[nH]ccc5c4)c3)CC2)=C(c2ccc(Cl)cc2)C1

The compounds below were run on RPMI-8226 (assay: cells). Details: Homo sapiens, RPMI-8226, 72 h.
Type: functional, cell-based

SMILES | IC50 [nM]
O=C(CCCCCCNC(=O)c1cnc(N(c2ccccc2)c2ccccc2)nc1)NO [RICOLINOSTAT] | 11000
CC1(C)CCC(CN2CCN(c3ccc(C(=O)NS(=O)(=O)c4ccc(NCC5CCOCC5)c([N+](=O)[O-])c4)c(Oc4cnc5[nH]ccc5c4)c3)CC2)=C(c2ccc(Cl)cc2)C1 [VENETOCLAX] | 2700

Results, then the compound that gave them:

IC50 [nM] | SMILES
200 | CC1(C)CCC(CN2CCN(c3ccc(C(=O)NS(=O)(=O)c4ccc(NCCCCCCCC(=O)NO)c([N+](=O)[O-])c4)c(Oc4cnc5[nH]ccc5c4)c3)CC2)=C(c2ccc(Cl)cc2)C1
300 | CC1(C)CCC(CN2CCN(c3ccc(C(=O)NS(=O)(=O)c4ccc(NCCCCCC(=O)NO)c([N+](=O)[O-])c4)c(Oc4cnc5[nH]ccc5c4)c3)CC2)=C(c2ccc(Cl)cc2)C1
300 | CC1(C)CCC(CN2CCN(c3ccc(C(=O)NS(=O)(=O)c4ccc(NCCCCCCC(=O)NO)c([N+](=O)[O-])c4)c(Oc4cnc5[nH]ccc5c4)c3)CC2)=C(c2ccc(Cl)cc2)C1

These compounds were tested against T2, Protein deacetylase HDAC6 (Homo sapiens) (UniProt Q9UBN7) (assay: Inhibition of HDAC6 in human RPMI8226 cells assessed as increase in acetylated-tubulin level at 10 uM after 24 hrs by Western blot analysis). Details: not given.
T2 sequence (whole entry): T1 sequence (Q9UBN7 whole entry)
Type: cell-based
In short: (§1)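 RPMI-8226 cells exposed to compound at 10 μM for 24 h. Acetylated histone H3 and acetylated tubulin were then detected by immunoblot with specific antibodies.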

inhibition | SMILES
Active | CC1(C)CCC(CN2CCN(c3ccc(C(=O)NS(=O)(=O)c4ccc(NCCCCCCCC(=O)NO)c([N+](=O)[O-])c4)c(Oc4cnc5[nH]ccc5c4)c3)CC2)=C(c2ccc(Cl)cc2)C1
Active | CC1(C)CCC(CN2CCN(c3ccc(C(=O)NS(=O)(=O)c4ccc(NCCCCCC(=O)NO)c([N+](=O)[O-])c4)c(Oc4cnc5[nH]ccc5c4)c3)CC2)=C(c2ccc(Cl)cc2)C1
Active | CC1(C)CCC(CN2CCN(c3ccc(C(=O)NS(=O)(=O)c4ccc(NCCCCCCC(=O)NO)c([N+](=O)[O-])c4)c(Oc4cnc5[nH]ccc5c4)c3)CC2)=C(c2ccc(Cl)cc2)C1

These compounds were tested against T3, Histone deacetylase 1 (Homo sapiens, UniProt Q13547) (assay: Inhibition of HDAC1 in human RPMI8226 cells assessed as increase in acetylated-H3 level at 10 uM after 24 hrs by Western blot analysis). Details: not given.
Type: cell-based
In short: as §1

T3 sequence (Q13547 whole entry): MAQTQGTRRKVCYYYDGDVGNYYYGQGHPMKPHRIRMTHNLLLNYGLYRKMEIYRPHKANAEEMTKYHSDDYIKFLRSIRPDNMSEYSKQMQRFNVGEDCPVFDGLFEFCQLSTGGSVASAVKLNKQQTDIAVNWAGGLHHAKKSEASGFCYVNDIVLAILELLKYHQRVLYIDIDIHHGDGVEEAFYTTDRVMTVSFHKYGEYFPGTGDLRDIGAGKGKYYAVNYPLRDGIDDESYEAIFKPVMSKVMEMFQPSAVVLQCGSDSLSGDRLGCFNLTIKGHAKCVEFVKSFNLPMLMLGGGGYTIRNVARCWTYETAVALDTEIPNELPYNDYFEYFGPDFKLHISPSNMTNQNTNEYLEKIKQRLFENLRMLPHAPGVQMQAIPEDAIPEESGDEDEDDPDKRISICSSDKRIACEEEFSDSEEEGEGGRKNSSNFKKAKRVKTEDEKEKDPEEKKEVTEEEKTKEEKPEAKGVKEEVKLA

inhibition | SMILES
Active | CC1(C)CCC(CN2CCN(c3ccc(C(=O)NS(=O)(=O)c4ccc(NCCCCCCCC(=O)NO)c([N+](=O)[O-])c4)c(Oc4cnc5[nH]ccc5c4)c3)CC2)=C(c2ccc(Cl)cc2)C1

Organism: Homo sapiens
Assay: Selectivity index, ratio of IC50 for full length recombinant human C-terminal FLAG-tagged HDAC1 expressed in sf9 cells to IC50 for full length recombinant human N-terminal GST-tagged HDAC6 expressed in baculovirus infected sf9 cells
Details: not given

SMILES | Ratio IC50
CC1(C)CCC(CN2CCN(c3ccc(C(=O)NS(=O)(=O)c4ccc(NCCCCCCCC(=O)NO)c([N+](=O)[O-])c4)c(Oc4cnc5[nH]ccc5c4)c3)CC2)=C(c2ccc(Cl)cc2)C1 | > 10
CC1(C)CCC(CN2CCN(c3ccc(C(=O)NS(=O)(=O)c4ccc(NCCCCCC(=O)NO)c([N+](=O)[O-])c4)c(Oc4cnc5[nH]ccc5c4)c3)CC2)=C(c2ccc(Cl)cc2)C1 | > 10
CC1(C)CCC(CN2CCN(c3ccc(C(=O)NS(=O)(=O)c4ccc(NCCCCCCC(=O)NO)c([N+](=O)[O-])c4)c(Oc4cnc5[nH]ccc5c4)c3)CC2)=C(c2ccc(Cl)cc2)C1 | > 10

Each compound was assayed against T3, Histone deacetylase 1 (assay: Inhibition of full length recombinant human C-terminal FLAG-tagged HDAC1 expressed in sf9 cells preincubated for 5 mins followed by biotinylated H3K9-Ac substrate addition and measured after 60 mins by HTRF assay). Details: not given.

SMILES | IC50 [nM]
CC1(C)CCC(CN2CCN(c3ccc(C(=O)NS(=O)(=O)c4ccc(NCC(=O)NO)c([N+](=O)[O-])c4)c(Oc4cnc5[nH]ccc5c4)c3)CC2)=C(c2ccc(Cl)cc2)C1 | > 1000
CC1(C)CCC(CN2CCN(c3ccc(C(=O)NS(=O)(=O)c4ccc(NCCCC(=O)NO)c([N+](=O)[O-])c4)c(Oc4cnc5[nH]ccc5c4)c3)CC2)=C(c2ccc(Cl)cc2)C1 | > 1000
CC1(C)CCC(CN2CCN(c3ccc(C(=O)NS(=O)(=O)c4ccc(NCCCCC(=O)NO)c([N+](=O)[O-])c4)c(Oc4cnc5[nH]ccc5c4)c3)CC2)=C(c2ccc(Cl)cc2)C1 | > 1000

Second part, the compound after the results:

IC50 [nM] | SMILES
281 | CC1(C)CCC(CN2CCN(c3ccc(C(=O)NS(=O)(=O)c4ccc(NCCCCCCCC(=O)NO)c([N+](=O)[O-])c4)c(Oc4cnc5[nH]ccc5c4)c3)CC2)=C(c2ccc(Cl)cc2)C1
> 1000 | CC1(C)CCC(CN2CCN(c3ccc(C(=O)NS(=O)(=O)c4ccc(NCCC(=O)NO)c([N+](=O)[O-])c4)c(Oc4cnc5[nH]ccc5c4)c3)CC2)=C(c2ccc(Cl)cc2)C1
847 | CC1(C)CCC(CN2CCN(c3ccc(C(=O)NS(=O)(=O)c4ccc(NCCCCCC(=O)NO)c([N+](=O)[O-])c4)c(Oc4cnc5[nH]ccc5c4)c3)CC2)=C(c2ccc(Cl)cc2)C1
665 | CC1(C)CCC(CN2CCN(c3ccc(C(=O)NS(=O)(=O)c4ccc(NCCCCCCC(=O)NO)c([N+](=O)[O-])c4)c(Oc4cnc5[nH]ccc5c4)c3)CC2)=C(c2ccc(Cl)cc2)C1
